This is an account of results in ChEMBL document CHEMBL3351900, “Conjugation of a nonspecific antiviral sapogenin with a specific HIV fusion inhibitor: a promising strategy for discovering new antiviral therapeutics” (J Med Chem, 2014).

For orientation: EC50 means the concentration needed to bring the measured effect to its halfway point. As usually defined, the CC50 is the concentration at which the toxic effect on the cells reaches its halfway point.

Series [1] can be described thus: Selectivity index, ratio of CC50 for human MT2 cells to EC50 for HIV1 3B infected in human MT2 cells. In kind it is toxicity, cell-based. Conditions: read-out: Ratio CC50/EC50.
Series [2] concerns Human immunodeficiency virus 1. The series can be described thus: Antiviral activity against HIV1 3B infected in human MT2 cells assessed as inhibition of viral p24 antigen production by ELISA. The class given is functional, organism-based. Conditions: Human immunodeficiency virus 1, 3B. The procedure, abridged: (§1)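 MT-2 cells (1 × 10⁴) infected with 100 TCID₅₀ virus with or without peptides at graded concentrations. Culture supernatants collected on day 4 postinfection; p24 antigen quantified by ELISA. Percent inhibition and EC₅₀ calculated; tested in triplicate, mean ± standard deviation.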
In general terms: In an ELISA, binding on a coated surface is turned into a signal by an enzyme label.

Series [3] is described as follows: Cytotoxicity against human MT2 cells after 4 days by XTT assay. In kind it is cell-based. The procedure, abridged: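 MT-2 cells (5 × 10⁵/mL) mixed with equal volumes of graded conjugate concentrations and held at 37 °C for 4 days. XTT (1 mg/mL) with 0.02 μM phenazine methosulfate added for 4 h, then A450 read. CC50 calculated from the dose–response.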
(In general: Tetrazolium dyes change colour on reduction, which living cells bring about.)

In series [4] the test system is Human immunodeficiency virus 1. The series can be described thus: Antiviral activity against HIV1 BaL infected in human […] cells assessed as inhibition of viral replication. The class given is functional, organism-based. As to conditions: Human immunodeficiency virus 1, BaL. The procedure, abridged: as §1
Series [5] deals with GP41 (Human immunodeficiency virus 1) (UniProt Q76270). As to the kind of experiment: Ratio of EC50 for HIV1 gp41-induced cell-cell fusion between viral envelope expressing human HL2/3 cells to CD4/CCR5 receptor expressing TZM-bl cells with wash out to EC50 for HIV1 gp41-induced cell-cell fusion between viral envelope expressing human HL2/3 cells to CD4/CCR5 receptor expressing TZM-bl cells. In kind it is cell-based. The procedure, abridged:
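Peptides preincubated with TZM-bl cells at 37 °C for 1 h, with or without washing away unbound peptide. EC50 compared between washed and unwashed cells, giving the n-fold change. Triplicates, mean ± SD.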

Each structure is given as a SMILES string. Square brackets hold non-standard residues; d marks the D form. Peptide text beside a SMILES is read from it. * marks the point of attachment. X3 = C=C(C)[C@@H]1CC[C@]2(C(=O)O)CC[C@]3(C)[C@H](CC[C@@H]4[C@@]5(C)CC[C@H](OC(=O)CCc6cn(CC(=O)*)nn6)C(C)(C)[C@@H]5CC[C@]43C)[C@@H]12; X5 = C=C(C)[C@@H]1CC[C@]2(C(=O)OCc3cn(CC(=O)*)nn3)CC[C@]3(C)[C@H](CC[C@@H]4[C@@]5(C)CC[C@H](OC(C)=O)C(C)(C)[C@@H]5CC[C@]43C)[C@@H]12; X8 = C[C@H]1[C@H](C)CC[C@]2(C(=O)O)CC[C@]3(C)C(=CC[C@@H]4[C@@]5(C)CC[C@H](OC(=O)CCc6cn(CC(=O)*)nn6)C(C)(C)[C@@H]5CC[C@]43C)[C@H]12; X6 = CC1(C)CC[C@]2(C(=O)O)CC[C@]3(C)C(=CC[C@@H]4[C@@]5(C)CC[C@H](OC(=O)CCc6cn(CC(=O)*)nn6)C(C)(C)[C@@H]5CC[C@]43C)[C@@H]2C1; βAla = NCCC(=O)O

Turning to `CC[C@H](C)[C@H](NC(=O)[C@H](CC(C)C)NC(=O)[C@H](CO)NC(=O)[C@H](Cc1cnc[nH]1)NC(=O)[C@@H](NC(=O)[C@H](CC(C)C)NC(=O)[C@H](CO)NC(=O)[C@@H](NC(=O)[C@H](Cc1ccc(O)cc1)NC(=O)[C@H](CC(N)=O)NC(=O)[C@H](CC(N)=O)NC(=O)CCNC(=O)Cn1cc(CCC(=O)O[C@H]2CC[C@]3(C)[C@H]4CC=C5[C@@H]6[C@@H](C)[C@H](C)CC[C@]6(C(=O)O)CC[C@@]5(C)[C@]4(C)CC[C@H]3C2(C)C)nn1)[C@@H](C)O)[C@@H](C)CC)C(=O)N[C@@H](CCC(=O)O)C(=O)N[C@@H](CCC(=O)O)C(=O)N[C@@H](CO)C(=O)N[C@@H](CCC(N)=O)C(=O)N[C@@H](CC(N)=O)C(=O)N[C@@H](CCC(N)=O)C(=O)N[C@@H](CCC(N)=O)C(=O)N[C@@H](CCC(=O)O)C(=O)N[C@@H](CCCCN)C(=O)N[C@@H](CC(N)=O)C(=O)N[C@@H](CCC(=O)O)C(=O)N[C@@H](CCC(N)=O)C(=O)N[C@@H](CCC(=O)O)C(=O)N[C@@H](CC(C)C)C(=O)N[C@@H](CC(C)C)C(N)=O` ({X8-βAla}-NNYTSLIHSLIEESQNQQEKNEQELL-NH2), the selectivity ratio in series [1] is more than 64. The EC50 in series [2] is 387 nM; in series [4], 113 nM. The CC50 at 96 h in series [3] was more than 25000 nM.
On the same counts, the results for `C=C(C)[C@@H]1CC[C@]2(C(=O)O)CC[C@]3(C)[C@H](CC[C@@H]4[C@@]5(C)CC[C@H](OC(=O)CCc6cn(CC(=O)NCCCC[C@H](NC(=O)CCNC(=O)[C@H](CC(C)C)NC(=O)[C@H](CC(C)C)NC(=O)[C@H](CCC(=O)O)NC(=O)[C@H](CCC(N)=O)NC(=O)[C@H](CCC(=O)O)NC(=O)[C@H](CC(N)=O)NC(=O)[C@H](CCCCN)NC(=O)[C@H](CCC(=O)O)NC(=O)[C@H](CCC(N)=O)NC(=O)[C@H](CCC(N)=O)NC(=O)[C@H](CC(N)=O)NC(=O)[C@H](CCC(N)=O)NC(=O)[C@H](CO)NC(=O)[C@H](CCC(=O)O)NC(=O)[C@H](CCC(=O)O)NC(=O)[C@@H](NC(=O)[C@H](CC(C)C)NC(=O)[C@H](CO)NC(=O)[C@H](Cc7cnc[nH]7)NC(=O)[C@@H](NC(=O)[C@H](CC(C)C)NC(=O)[C@H](CO)NC(=O)[C@@H](NC(=O)[C@H](Cc7ccc(O)cc7)NC(=O)[C@H](CC(N)=O)NC(=O)[C@H](CC(N)=O)NC(C)=O)[C@@H](C)O)[C@@H](C)CC)[C@@H](C)CC)C(N)=O)nn6)C(C)(C)[C@@H]5CC[C@]43C)[C@@H]12` (Ac-NNYTSLIHSLIEESQNQQEKNEQELL[βAla]K(X3)-NH2) are more than 406, 61.6 nM, 83.1 nM and more than 25000 nM.
For `C=C(C)[C@@H]1CC[C@]2(C(=O)O)CC[C@]3(C)[C@H](CC[C@@H]4[C@@]5(C)CC[C@H](OC(=O)CCc6cn(CC(=O)NCCC(=O)N[C@@H](CC(N)=O)C(=O)N[C@@H](CC(N)=O)C(=O)N[C@@H](Cc7ccc(O)cc7)C(=O)N[C@H](C(=O)N[C@@H](CO)C(=O)N[C@@H](CC(C)C)C(=O)N[C@H](C(=O)N[C@@H](Cc7cnc[nH]7)C(=O)N[C@@H](CO)C(=O)N[C@@H](CC(C)C)C(=O)N[C@H](C(=O)N[C@@H](CCC(=O)O)C(=O)N[C@@H](CCC(=O)O)C(=O)N[C@@H](CO)C(=O)N[C@@H](CCC(N)=O)C(=O)N[C@@H](CC(N)=O)C(=O)N[C@@H](CCC(N)=O)C(=O)N[C@@H](CCC(N)=O)C(=O)N[C@@H](CCC(=O)O)C(=O)N[C@@H](CCCCN)C(=O)N[C@@H](CC(N)=O)C(=O)N[C@@H](CCC(=O)O)C(=O)N[C@@H](CCC(N)=O)C(=O)N[C@@H](CCC(=O)O)C(=O)N[C@@H](CC(C)C)C(=O)N[C@@H](CC(C)C)C(N)=O)[C@@H](C)CC)[C@@H](C)CC)[C@@H](C)O)nn6)C(C)(C)[C@@H]5CC[C@]43C)[C@@H]12` ({X3-βAla}-NNYTSLIHSLIEESQNQQEKNEQELL-NH2), the selectivity ratio in series [1] is more than 187. The figures for the EC50 in series [2] and in series [4] were 133 nM and 98 nM, respectively. Moreover, the CC50 at 96 h in series [3] was more than 25000 nM. Also, the Ratio EC50 in series [5] was more than 85.
Regarding `CC[C@H](C)[C@H](NC(=O)[C@H](CC(C)C)NC(=O)[C@H](CO)NC(=O)[C@H](Cc1cnc[nH]1)NC(=O)[C@@H](NC(=O)[C@H](CC(C)C)NC(=O)[C@H](CO)NC(=O)[C@@H](NC(=O)[C@H](Cc1ccc(O)cc1)NC(=O)[C@H](CC(N)=O)NC(=O)[C@H](CC(N)=O)NC(=O)CCNC(=O)Cn1cc(CCC(=O)O[C@H]2CC[C@]3(C)[C@H]4CC=C5[C@@H]6CC(C)(C)CC[C@]6(C(=O)O)CC[C@@]5(C)[C@]4(C)CC[C@H]3C2(C)C)nn1)[C@@H](C)O)[C@@H](C)CC)C(=O)N[C@@H](CCC(=O)O)C(=O)N[C@@H](CCC(=O)O)C(=O)N[C@@H](CO)C(=O)N[C@@H](CCC(N)=O)C(=O)N[C@@H](CC(N)=O)C(=O)N[C@@H](CCC(N)=O)C(=O)N[C@@H](CCC(N)=O)C(=O)N[C@@H](CCC(=O)O)C(=O)N[C@@H](CCCCN)C(=O)N[C@@H](CC(N)=O)C(=O)N[C@@H](CCC(=O)O)C(=O)N[C@@H](CCC(N)=O)C(=O)N[C@@H](CCC(=O)O)C(=O)N[C@@H](CC(C)C)C(=O)N[C@@H](CC(C)C)C(N)=O` ({X6-βAla}-NNYTSLIHSLIEESQNQQEKNEQELL-NH2), the selectivity ratio in series [1] was more than 266. The values for the EC50 in series [2] and in series [4] were 94 nM and 150 nM, respectively. In series [3], this molecule displayed a CC50 at 96 h of more than 25000 nM.
Regarding `C=C(C)[C@@H]1CC[C@]2(C(=O)OCc3cn(CC(=O)NCCCC[C@H](NC(=O)CCNC(=O)[C@H](CC(C)C)NC(=O)[C@H](CC(C)C)NC(=O)[C@H](CCC(=O)O)NC(=O)[C@H](CCC(N)=O)NC(=O)[C@H](CCC(=O)O)NC(=O)[C@H](CC(N)=O)NC(=O)[C@H](CCCCN)NC(=O)[C@H](CCC(=O)O)NC(=O)[C@H](CCC(N)=O)NC(=O)[C@H](CCC(N)=O)NC(=O)[C@H](CC(N)=O)NC(=O)[C@H](CCC(N)=O)NC(=O)[C@H](CO)NC(=O)[C@H](CCC(=O)O)NC(=O)[C@H](CCC(=O)O)NC(=O)[C@@H](NC(=O)[C@H](CC(C)C)NC(=O)[C@H](CO)NC(=O)[C@H](Cc4cnc[nH]4)NC(=O)[C@@H](NC(=O)[C@H](CC(C)C)NC(=O)[C@H](CO)NC(=O)[C@@H](NC(=O)[C@H](Cc4ccc(O)cc4)NC(=O)[C@H](CC(N)=O)NC(=O)[C@H](CC(N)=O)NC(C)=O)[C@@H](C)O)[C@@H](C)CC)[C@@H](C)CC)C(N)=O)nn3)CC[C@]3(C)[C@H](CC[C@@H]4[C@@]5(C)CC[C@H](OC(C)=O)C(C)(C)[C@@H]5CC[C@]43C)[C@@H]12` (Ac-NNYTSLIHSLIEESQNQQEKNEQELL[βAla]K(X5)-NH2), the selectivity ratio in series [1] is more than 603. Also, the values for the EC50 in series [2] and in series [4] were 41.4 nM and 20.8 nM, respectively. For the same molecule, the CC50 at 96 h in series [3] was more than 25000 nM.
